High-throughput results (PubChem)
Rows were chosen to be rich in hits. Some 1.5% of all compounds tested hit in one or more screens of this group.
Tb hexokinase: Trypanosoma brucei hexokinase 1 inhibitors, primary screen, biochemical, G6PDH-coupled NADH absorbance, MLSCN library | inhibition, % at 10 µM | hexokinase 1 [Trypanosoma brucei] | 220,000 compounds, 0.11% hits | recombinant TbHK1, G6PDH-coupled NADH A340;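 active = inhibition of 50% or more in the single-dose primary screen; inactive = inhibition below 50%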
Dynein cargo inh: inhibitors of GR-EGFP nuclear translocation, primary screen, dynein cargo transport inhibitor project, imaging, high-content, 3617.4 mouse cells. AID 1381, 2008. z-score, hits read low. 220,000 compounds, 0.47% hits. test concentration mostly 20 µM; stimulated with dexamethasone, 1 µM; active compounds read low;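 active = plate z-score of nuclear minus cytoplasmic receptor signal below a set negative limit, without overly bright fluorescence or cell loss, cut at about -3.5 in these data, passing the limit was not always enough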;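 note: z-score of nuclear minus cytoplasmic ring GR-EGFP intensity difference per well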
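Schedule: 48 h induction, then 1 h compound, then 30 min agonist, 37 °C. Buffer or medium: tetracycline-free induction medium containing charcoal-stripped FBS. Reagent: 1.0 µM final dexamethasone stimulus. Evaluation: nuclear versus cytoplasmic GR-EGFP signal, averaged per well. Signal: high-content fluorescence imaging after fixation.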
MT stabilize HCS: microtubule stabilizers in HeLa cells, primary screen, imaging, high-content imaging. % tubulin-high responders, % at 10 µM. AID 2205, 2009. HeLa tubulin immunostaining HCS, 24 h; share of cells brighter than vehicle mean+2SD. 200,000 compounds, 0.83% hits;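 active = plate Z-score above 3 for both tubulin-high and condensed-nucleus cell shares, with cell loss under 80%, at 10 µM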;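 note: anti alpha tubulin signal scored within the nucleus-defined area of each cell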
bCat nuc transl: modulators of beta-catenin nuclear translocation, primary screen, imaging, HeLa cells, immunofluorescence, high-content; nuclear translocation activity, % at 5 µM; 190,000 compounds, 0.3% hits; AID 1665, 2009;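 active = nuclear translocation activity above 50% at 5 µM, with a well cell count of 50 or more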;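 note: per-cell ratio of nuclear to cytoplasmic median beta-catenin stain intensity; plate controls were DMSO negative control for no effect and GSK-3 inhibitor IX positive control for full effect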
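Test system: human HeLa cell line; Doses: 5 µM primary, 0.02–20 µM confirmation; Incubation: 24 h compound exposure, 37°C; Detection: beta-catenin immunofluorescence imaging with DAPI; Read-out: beta-catenin nuclear/cytoplasmic ratio, % activation.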
Rad51 HR inh: human RAD51 strand exchange inhibitors, primary screen, biochemical, fluorescence; 200,000 compounds, 0.085% hits; DNA repair protein RAD51 homolog 1 (Homo sapiens), Q06609; inhibition, % at 10 µM; hRad51 DNA strand exchange, fluorescence dequenching; AID 1385, 2008;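 active = inhibition above 40% at the single screening dose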;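 note: 0% = DMSO control wells and 100% = blanks with heterologous ssDNA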
Target sequence (Q06609 whole entry, looked up): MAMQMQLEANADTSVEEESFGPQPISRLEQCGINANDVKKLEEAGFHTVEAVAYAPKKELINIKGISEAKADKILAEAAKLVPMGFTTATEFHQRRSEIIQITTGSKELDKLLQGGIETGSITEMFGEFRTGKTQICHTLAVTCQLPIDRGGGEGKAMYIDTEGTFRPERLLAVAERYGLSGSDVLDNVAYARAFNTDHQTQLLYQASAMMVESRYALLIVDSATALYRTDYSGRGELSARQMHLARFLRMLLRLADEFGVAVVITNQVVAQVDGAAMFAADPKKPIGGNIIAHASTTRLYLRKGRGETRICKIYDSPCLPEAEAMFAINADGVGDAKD
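Material: hRad51 filaments on single-stranded DNA; Reagent: Donor/quencher-labelled 47-bp dsDNA substrate; Compound: 10 µM final, single point; Schedule: 37 °C 15-min filament assembly, 30-min compound preincubation, 15-min exchange; Technique: FRET fluorescence, excitation 485 nm, emission 520 nm; Benchmarks: control wells and blank wells on each plate.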
* marks the source's active call; other numbers are inactive results.

How did NS(=O)(=O)c1ccc(Nc2nc(-c3ccc(F)cc3)cs2)cc1 do in these assays?
Tb hexokinase: -5.0; Dynein cargo inh: 0.31; MT stabilize HCS: 3.9; bCat nuc transl: 4.2; Rad51 HR inh: 8.1

How did CSc1cccc(NC(=O)C2CCN(S(=O)(=O)c3ccc(F)cc3)CC2)c1 do in these assays?
Tb hexokinase: 6.6; Dynein cargo inh: 0.397; MT stabilize HCS: 2.5; bCat nuc transl: -3.5; Rad51 HR inh: -4.1

Results for CC1CCC/C=C/C(=O)c2c(O)cc(O)cc2CC(=O)O1 (stereo unspecified) ?
Tb hexokinase: -37.3; Dynein cargo inh: -4.52*; bCat nuc transl: 15.4; Rad51 HR inh: -4.5

How did Fc1ccc(CSc2nnc3ccccn23)c(Cl)c1 do in these assays?
Tb hexokinase: 1.7; Dynein cargo inh: -0.238; MT stabilize HCS: 3.3; bCat nuc transl: 3.0; Rad51 HR inh: 8.2

How did CCOc1ccc(N(CC)C(=O)CCNC(=O)Cn2ccc3ccccc3c2=O)cc1 do in these assays?
Tb hexokinase: -4.1; Dynein cargo inh: -0.503; MT stabilize HCS: 3.3; Rad51 HR inh: -6.2

Results for CCOc1cc(S(=O)(=O)N2CC=C(c3ccc(F)cc3)CC2)c(OCC)cc1-n1cnnn1 ?
Tb hexokinase: 16.4; Dynein cargo inh: 0.357; MT stabilize HCS: 45.3*; bCat nuc transl: 0.7; Rad51 HR inh: -4.2

What do the screens show for `COc1ccc(/C=N/NC(N)=S)cc1OC(=O)c1cccc2ccccc12`?
Tb hexokinase: -25.8; Dynein cargo inh: 0.211; MT stabilize HCS: 35.3*; Rad51 HR inh: -3.7

How did CC(=O)Nc1sc(N/N=C/c2ccc(C)cc2)nc1-c1ccc(C)cc1 do in these assays?
Tb hexokinase: -11.5; Dynein cargo inh: -1.01; bCat nuc transl: -0.2; Rad51 HR inh: 6.9

Results for O=C(N/N=C/C(Br)=C/c1ccccc1)c1n[nH]c2c1CCC2 ?
Tb hexokinase: -31.8; Dynein cargo inh: -0.625; MT stabilize HCS: 19.6; bCat nuc transl: 160.7*; Rad51 HR inh: 7.3

Results for Clc1cccc(Cl)c1COc1ccccc1CNn1cnnc1 ?
Tb hexokinase: -0.2; Dynein cargo inh: -0.193; MT stabilize HCS: 22.5*; bCat nuc transl: 3.1; Rad51 HR inh: -4.9

Results for CCOC(=O)N1CC=C2C(C#N)=C(N)C(C#N)(C#N)[C@H](c3ccsc3)[C@H]2C1 ?
Tb hexokinase: -2.6; Dynein cargo inh: -0.524; MT stabilize HCS: 1.8; bCat nuc transl: -6.4; Rad51 HR inh: -0.1

Results for COc1cc(C2Sc3ccccc3NC3=C2C(=O)OC3)cc(OC)c1OC (stereo unspecified) ?
Tb hexokinase: 0.4; Dynein cargo inh: 0.439; MT stabilize HCS: 39.6*; bCat nuc transl: 0.9; Rad51 HR inh: 2.4

How did Cc1ccc2c(c1)c1ccc3c(c1n2C)C(=O)C=CC3=O do in these assays?
Tb hexokinase: 2.0; Dynein cargo inh: -6.87*; bCat nuc transl: 0.1; Rad51 HR inh: -8.0

What do the screens show for `CCN(CC)c1ccc(/C=N/n2nnnc2N)c(O)c1`?
Tb hexokinase: -19.1; Dynein cargo inh: 0.475; MT stabilize HCS: 24.4*; Rad51 HR inh: -3.1

What do the screens show for `COc1ccc(C(=O)Nc2cccc(OC(=O)c3ccc(C)c(C)c3)c2)cc1`?
Tb hexokinase: -6.2; Dynein cargo inh: 0.716; MT stabilize HCS: 21.6*; bCat nuc transl: -0.3

Results for CCCNc1nc(-c2ccccc2)c(C(=O)OCC)cc1C#N ?
Tb hexokinase: -9.2; Dynein cargo inh: -0.151; MT stabilize HCS: 27.4*; bCat nuc transl: 19.6; Rad51 HR inh: 7.7

Results for COC(=O)c1sccc1NC(=S)N1CCN(c2cc(C)ccc2C)CC1 ?
Tb hexokinase: -6.1; Dynein cargo inh: -1.09; MT stabilize HCS: 17.3*; bCat nuc transl: -2.1; Rad51 HR inh: 15.2

What do the screens show for `CCOc1ccc(-c2cc(CCCC(=O)Nc3cccc(OC)c3)no2)cc1`?
Tb hexokinase: -3.3; Dynein cargo inh: 0.267; MT stabilize HCS: 23.3*; bCat nuc transl: 99.7*; Rad51 HR inh: -3.3

Results for CCC(Sc1nc2sc(C(=O)OC)c(C)c2c(=O)n1N)C(=O)N(CC)CC (stereo unspecified) ?
Tb hexokinase: -8.3; Dynein cargo inh: 0.453; MT stabilize HCS: 1.6; Rad51 HR inh: 3.7

How did C=CCCC(=O)Nc1nc(C)c(-c2csc(Nc3cc(OC)ccc3OC)n2)s1 do in these assays?
Tb hexokinase: -12.7; Dynein cargo inh: -0.61; MT stabilize HCS: 31.0*; bCat nuc transl: 70.2*; Rad51 HR inh: -6.0

How did O=C(NCc1ccccc1)c1cccc(COc2ccccc2Cl)c1 do in these assays?
Tb hexokinase: 4.5; Dynein cargo inh: -0.892; MT stabilize HCS: 1.4; bCat nuc transl: 4.0

What do the screens show for `N#CC1=C(SCC(=O)c2ccc(Br)cc2)NC2=C(C(=O)CCC2)C1c1ccco1` (stereo unspecified)?
Tb hexokinase: -6.9; Dynein cargo inh: 0.382; MT stabilize HCS: 31.7*; bCat nuc transl: 46.7

How did CCc1ccc(Nc2cc(=O)n(C3CCCCC3)c(=O)[nH]2)cc1 do in these assays?
Tb hexokinase: 3.9; Dynein cargo inh: -1.01; MT stabilize HCS: 3.1; Rad51 HR inh: 1.1

What do the screens show for `O=C(O)CSc1nc(-c2ccccc2)c(-c2ccccc2)[nH]1`?
Tb hexokinase: -11.8; Dynein cargo inh: 0.376; bCat nuc transl: 0.4; Rad51 HR inh: 8.4

Results for N=C1C(c2nc3ccccc3s2)=C(O)CN1c1ccccc1 ?
Tb hexokinase: -5.5; Dynein cargo inh: 0.701; MT stabilize HCS: 27.9*; bCat nuc transl: -0.2; Rad51 HR inh: 25.5

How did CCN(c1ccc(NC(=O)c2ccc(Cl)nc2)cc1)C(C)C do in these assays?
Tb hexokinase: 4.6; Dynein cargo inh: 0.394; MT stabilize HCS: 23.2*; bCat nuc transl: 27.0; Rad51 HR inh: -2.2

How did Cc1cccn2c(=O)c(C=O)c(N3CCCCC3)nc12 do in these assays?
Tb hexokinase: -12.8; Dynein cargo inh: 0.875; MT stabilize HCS: 2.7; bCat nuc transl: 1.1; Rad51 HR inh: -4.7

Results for Cc1cc2cc(CN(Cc3cccs3)C(c3nnnn3C(C)(C)C)C(C)C)c3nnnn3c2cc1C (stereo unspecified) ?
Tb hexokinase: -11.6; Dynein cargo inh: -0.0675; MT stabilize HCS: 4.7; bCat nuc transl: -0.6; Rad51 HR inh: -0.8

Results for NC(=O)c1ccc2c(=O)n3c(-c4cc(Cl)c(N)c(Cl)c4)csc3nc2c1 ?
Tb hexokinase: -28.5; Dynein cargo inh: -0.148; bCat nuc transl: 66.4*; Rad51 HR inh: 4.8
